According to ChEMBL document CHEMBL1122569, “Synthesis and antiinflammatory activity of [(cycloalkylmethyl)phenyl]acetic acids and related compounds” (1984):

How the values were obtained:
Rattus norvegicus [1] = assay: Analgesic activity on peroral administration against Scald induced pain in rat paw; format: functional; details: for ED50: Rattus norvegicus, po, read-out: ID50 (the source's name)
Method in brief: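 Male Wister Imamichi rats (~100 g), fasted 16 h. A hind paw was scalded at 57 °C for 6 s, then restimulated at 40 °C for 5 s. Compounds at 58–0.23 mg/kg in 0.5% tragacanth were given orally 2 h after scalding. Paw-lifting time over 30 s was recorded 1 and 2 h post-dose, and the mean used for % inhibition and ID50.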

Rattus norvegicus [2] = assay: Antiinflammatory activity on peroral administration against carrageenan paw edema; format: functional; details: po, read-out: ID50 (the source's name)
Method in brief: (§1)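 Compound given; 30 min later 1% carrageenan in saline injected subcutaneously into the hind-paw plantar region. Paw volume measured just before and 3 h after carrageenan. ID50 from a least-squares regression line of percent inhibition against dose.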

Cavia porcellus [3] = assay: Antipyretic activity on peroral administration against LPS-induced fever in guinea pig.; format: functional; details: po, read-out: ID50 (the source's name)
Method in brief: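 Female Hartley guinea pigs (300–350 g), fasted 16 h. Fever induced with E. coli LPS at 1 µg/kg i.v. Compounds were dosed at 6.3–0.23 mg/kg. Rectal temperature was taken 1 and 2 h after dosing and the mean used. ID50 by least-squares regression of % inhibition on dose.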

Rattus norvegicus [4] = assay: Analgesic activity on peroral administration against scald induced pain in rat paw; format: functional; details: po, read-out: ID50 (the source's name)
Method in brief: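 Male Wister Imamichi rats (about 100 g), fasted 16 h, had one hind paw scalded in 57 °C water for 6 s, then re-dipped in 40 °C water for 5 s. Oral dosing in 0.5% tragacanth (58–0.23 mg/kg) followed 2 h after scalding. Paw-lifting time within 30 s was scored 1 and 2 h post-dose. The mean of the two readings gave percent inhibition and ID50.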

Rattus norvegicus [5] = assay: Antiinflammatory activity on peroral administration in rat determined by Randall-Slelitto test; format: functional; details: po
Method in brief: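 Fasted male Wister Imamichi rats (60–90 g) received 20% brewer's yeast in the right hind paw. After 4 h, rats with pressure pain threshold below 10×30 g were dosed at 50–0.05 mg/kg. Animals were counted effective if the threshold rise exceeded twice the unmedicated control. ED50 by Litchfield–Wilcoxon.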

Rattus norvegicus [6] = assay: Gastric lesion activity on peroral administration in rat.; format: functional; details: po
Method in brief: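 Male Wister Imamichi rats (~120 g), fasted 16 h, dosed at 20–2.5 mg/kg. Killed 3.5 h later; stomachs opened along the greater curvature and rinsed with saline. Dark brown lesions of 0.5 mm length were counted under a stereomicroscope.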

Cavia porcellus [7] = assay: Analgesic activity on peroral administration against Bradykinin induced pain in guinea pig paw; details: po
Rattus norvegicus [8] = assay: Antiinflammatory activity on peroral administration against adjuvant arthritis in rat.; format: functional; details: po, read-out: ID50 (the source's name)
Method in brief: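 Female Lewis rats (160–200 g) received complete Freund adjuvant (heat-killed M. tuberculosis, 1 mg/mL in liquid paraffin) in the right hind paw. Dosing was 5.0–0.04 mg/kg once daily, days 0–20. Injected-paw swelling was measured by water displacement (day before vs day 21), as % inhibition versus untreated control. ID50 by least-squares regression.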

Rattus norvegicus [9] = assay: Antiinflammatory activity on peroral administration against carrageenan induced rat paw edema.; format: functional; details: po, read-out: ID50 (the source's name); method in brief: as §1

Q: For `CC(C(=O)O)c1ccc(CC2CCC/C2=N/O)cc1` (stereo not given), which ED50 (Rattus norvegicus [1]) is on record?
A: 4.9 mg/kg

Q: And the ED50 (Rattus norvegicus [2])?
A: 1.3 mg/kg

Q: With `O=C(O)Cc1ccc(CC2CCC/C2=N/O)cc1` (stereo not given) as the molecule, how does the ED50 (Rattus norvegicus [1]) read?
A: 15 mg/kg

Q: And the ED50 (Rattus norvegicus [2])?
A: 24.8 mg/kg

Q: Which results are given for `CC(C(=O)O)c1ccc(CC2CCCCC2=O)cc1` (stereo not given)?
A: ED50 (Rattus norvegicus [1]): 9.1 mg/kg; ED50 (Rattus norvegicus [2]): 1.2 mg/kg

Q: `CC(C(=O)O)c1ccc(/C=C2\CCCCCC2=O)cc1` (stereo not given) was tested. Which ED50 (Rattus norvegicus [1]) did it give?
A: > 100 mg/kg

Q: What about the ED50 (Rattus norvegicus [2]) of the same molecule?
A: > 100 mg/kg

Q: For `CC(C(=O)O)c1ccc(CC2CCCCCC2=O)cc1` (stereo not given), which ED50 (Rattus norvegicus [1]) is on record?
A: > 100 mg/kg

Q: And the ED50 (Rattus norvegicus [2])?
A: > 100 mg/kg

Q: Which results are given for `O=C(O)Cc1ccc(CC2CCCC/C2=N/O)cc1` (stereo not given)?
A: ED50 (Rattus norvegicus [1]): 31.1 mg/kg; ED50 (Rattus norvegicus [2]): 23.5 mg/kg

Q: Which ED50 (Rattus norvegicus [1]) does the source give for `CC(C(=O)O)c1ccc(CC2CCCC2)cc1` (stereo not given) here?
A: 5.1 mg/kg

Q: What about the ED50 (Rattus norvegicus [2]) of the same molecule?
A: > 100 mg/kg

Q: How did the ED50 (Rattus norvegicus [1]) turn out when `CC(C(=O)O)c1ccc(CC2CCCC/C2=N/O)cc1` (stereo not given) was run?
A: 3.6 mg/kg

Q: And the ED50 (Rattus norvegicus [2])?
A: 1.4 mg/kg

Q: What does the source list for `O=C(O)Cc1ccc(CC2CCCC2=O)cc1` (stereo not given)?
A: ED50 (Rattus norvegicus [1]): 23 mg/kg; ED50 (Rattus norvegicus [2]): 9.1 mg/kg

Q: Which results are given for `CC(C(=O)O)c1ccc(/C=C2\CCCC2=O)cc1` (stereo not given)?
A: ED50 (Rattus norvegicus [1]): 1.3 mg/kg; ED50 (Rattus norvegicus [2]): 1.5 mg/kg

Q: With `CC(C(=O)O)c1ccc(CC2CCCCC/C2=N/O)cc1` (stereo not given) as the molecule, how does the ED50 (Rattus norvegicus [1]) read?
A: > 100 mg/kg

Q: And the ED50 (Rattus norvegicus [2])?
A: > 100 mg/kg

Q: `O=C(O)Cc1ccc(CC2CCCCC2=O)cc1` (stereo not given) was tested. Which ED50 (Rattus norvegicus [1]) did it give?
A: 53.8 mg/kg

Q: What about the ED50 (Rattus norvegicus [2]) of the same molecule?
A: 45.7 mg/kg

Q: Which ED50 (Rattus norvegicus [1]) does the source give for `CC(C)Cc1ccc(C(C)C(=O)O)cc1` (stereo not given) [IBUPROFEN] here?
A: 15.9 mg/kg

Q: With `COc1ccc2c(c1)c(CC(=O)O)c(C)n2C(=O)c1ccc(Cl)cc1` [INDOMETHACIN] as the molecule, how does the ED50 (Cavia porcellus [3]) read?
A: 9.5 mg/kg

Q: And the ED50 (Rattus norvegicus [1])?
A: 3.5 mg/kg

Q: And the ED50 (Rattus norvegicus [4])?
A: 3.5 mg/kg

Q: What about the ED50 (Rattus norvegicus [5]) of the same molecule?
A: 2.8 mg/kg

Q: What about the ED50 (Rattus norvegicus [2]) of the same molecule?
A: 2.2 mg/kg

Q: And the UD50 (Rattus norvegicus [6])?
A: 6.4 mg/kg

Q: And the ED50 (Cavia porcellus [7])?
A: 8.3 mg/kg

Q: How did the ED50 (Cavia porcellus [3]) turn out when `CC(C(=O)[O-])c1ccc(CC2CCCC2=O)cc1.[Na+]` (stereo not given) [LOXOPROFEN SODIUM] was run?
A: 0.76 mg/kg

Q: And the ED50 (Rattus norvegicus [1])?
A: 0.76 mg/kg

Q: And the ED50 (Rattus norvegicus [5])?
A: 0.13 mg/kg

Q: And the ED50 (Rattus norvegicus [8])?
A: 0.59 mg/kg

Q: And the ED50 (Rattus norvegicus [2])?
A: 1.2 mg/kg

Q: And the UD50 (Rattus norvegicus [6])?
A: 16.1 mg/kg

Q: What about the ED50 (Cavia porcellus [7]) of the same molecule?
A: 0.4 mg/kg

Q: `CC(C(=O)O)c1ccc(CC2CCCC2=O)cc1` (stereo not given) [LOXOPROFEN] was tested. Which ED50 (Rattus norvegicus [1]) did it give?
A: 0.8 mg/kg

Q: What about the ED50 (Rattus norvegicus [2]) of the same molecule?
A: 1.7 mg/kg

Q: With `CC(C(=O)O)c1ccc(/C=C2\CCCCC2=O)cc1` (stereo not given) [PELUBIPROFEN] as the molecule, how does the ED50 (Cavia porcellus [3]) read?
A: 1.5 mg/kg

Q: What about the ID50 (Rattus norvegicus [1]) of the same molecule?
A: 1.7 mg/kg

Q: What about the ED50 (Rattus norvegicus [1]) of the same molecule?
A: 1.8 mg/kg

Q: What about the ED50 (Rattus norvegicus [5]) of the same molecule?
A: 0.94 mg/kg

Q: And the ED50 (Rattus norvegicus [8])?
A: 0.06 mg/kg

Q: What about the ED50 (Rattus norvegicus [9]) of the same molecule?
A: 1.2 mg/kg

Q: And the ED50 (Rattus norvegicus [2])?
A: 0.9 mg/kg

Q: And the UD50 (Rattus norvegicus [6])?
A: 14.3 mg/kg

Q: And the ED50 (Cavia porcellus [7])?
A: 4.5 mg/kg
